Laboratory results published in ChEMBL document CHEMBL1128459, “Characterization of potent and selective antagonists at postsynaptic 5-HT1A receptors in a series of N4-substituted arylpiperazines” (J Med Chem, 1995).
pKi: −log10 of the molar value.

Columns and labels:
[1] = molecular target: T1, 5-hydroxytryptamine receptor 1A (Rattus norvegicus, UniProt P19327); test: Binding affinity at 5-hydroxytryptamine 1A receptor
T1 sequence (P19327 whole entry): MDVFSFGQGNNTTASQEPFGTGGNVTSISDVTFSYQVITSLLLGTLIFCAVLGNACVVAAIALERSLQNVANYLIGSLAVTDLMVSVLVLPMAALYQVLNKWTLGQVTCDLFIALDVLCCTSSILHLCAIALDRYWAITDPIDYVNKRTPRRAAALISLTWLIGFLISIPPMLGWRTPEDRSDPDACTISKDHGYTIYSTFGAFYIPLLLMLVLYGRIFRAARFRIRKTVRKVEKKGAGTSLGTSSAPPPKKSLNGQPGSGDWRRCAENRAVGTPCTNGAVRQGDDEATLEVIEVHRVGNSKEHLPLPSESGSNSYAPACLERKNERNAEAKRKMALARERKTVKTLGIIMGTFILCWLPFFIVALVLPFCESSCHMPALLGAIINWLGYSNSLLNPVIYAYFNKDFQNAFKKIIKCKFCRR
In short: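 Rat hippocampal membranes (1/100 wt/vol) in 50 mM Tris pH 7.7 with 4 mM CaCl2, 0.1% ascorbic acid and pargyline. Membranes were spun at 25000g, preincubated 30 min at 37 °C and respun, then incubated with 0.4 nM [3H]-8-OH-DPAT for 30 min at 25 °C. 5-HT defined nonspecific binding, and samples were filtered on PEI-soaked GF/B. IC50 came from regression; pKi = −log[IC50/(1+[L]/Kd)].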

[2] = molecular target: D(2) dopamine receptor (Rattus norvegicus) (UniProt P61169)
Sequence of D(2) dopamine receptor (Rattus norvegicus) (P61169 whole entry): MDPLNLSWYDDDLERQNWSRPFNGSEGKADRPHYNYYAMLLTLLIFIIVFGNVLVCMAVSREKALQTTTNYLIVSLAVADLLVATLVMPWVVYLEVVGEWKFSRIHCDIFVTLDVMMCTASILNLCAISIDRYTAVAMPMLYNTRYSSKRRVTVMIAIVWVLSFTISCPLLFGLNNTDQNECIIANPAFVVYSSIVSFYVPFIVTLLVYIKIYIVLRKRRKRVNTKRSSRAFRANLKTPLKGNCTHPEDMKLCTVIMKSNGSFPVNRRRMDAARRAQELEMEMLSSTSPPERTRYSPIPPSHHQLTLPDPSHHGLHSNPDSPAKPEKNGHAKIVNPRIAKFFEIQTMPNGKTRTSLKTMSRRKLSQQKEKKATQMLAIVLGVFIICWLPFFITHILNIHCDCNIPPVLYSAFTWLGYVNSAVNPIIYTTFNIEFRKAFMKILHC

[3] = tested on: Rattus norvegicus; test: Compound after subcutaneous administration was evaluated for antagonist activity against hypothermia induced by 8-hydroxy -DPAT in rat; type: functional; conditions: sc, read-out: ID50 (the source's name)
In short: (§1)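 Male Wistar rats (200-220 g) had rectal temperature taken, then received the test drug sc in distilled water (1.0 mL/kg). After 30 min they got 8-OH-DPAT 0.16 mg/kg sc, and temperature was remeasured 30 min later. Change from basal was scored.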

[4] = Ratio of MED (agonist) to that of MED (antagonist) values.; type: functional
In short: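 The MED for inducing hypothermia alone was divided by the MED for blocking 8-OH-DPAT (0.16 mg/kg sc) hypothermia. Both MEDs came from sc dosing in male Wistar rats and were tested against vehicle by ANOVA with Dunnett's test, P < 0.05.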

[5] = tested on: Rattus norvegicus; test: Minimum effective agonist dose administered subcutaneously; type: functional; conditions: sc, read-out: MED
In short: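 Male Wistar rats (200-220 g) were given the test drug alone sc in water (1.0 mL/kg), with vehicle reinjected at 30 min. Rectal temperature change from basal was measured 60 min after the first injection. MED for hypothermia was set against vehicle by ANOVA with Dunnett's test, P < 0.05.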

[6] = organism: Rattus norvegicus; test: Maximum antagonist effect (% effect) expressed relative to 8-hydroxy-DPAT (100%); type: functional
In short: (§2)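 In the rat rectal-temperature model (sc dosing, 8-OH-DPAT 0.16 mg/kg sc for antagonism), the maximal percentage of induced hypothermia (agonist) and of block of 8-OH-DPAT hypothermia (antagonist) was recorded. Each value is given with the dose at which it was reached.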

[7] = tested on: Rattus norvegicus; test: Minimum effective antagonist dose administered subcutaneously; type: functional; conditions: sc, read-out: MED; in short: as §1
[8] = organism: Rattus norvegicus; test: Maximum agonist effect (% effect) expressed relative to 8-hydroxy-DPAT (100%); type: functional; in short: as §2
[9] = molecular target: 5-hydroxytryptamine receptor 1B (Rattus norvegicus, UniProt P28564); test: Binding affinity at 5-hydroxytryptamine 1B receptor
Sequence of 5-hydroxytryptamine receptor 1B (P28564 whole entry): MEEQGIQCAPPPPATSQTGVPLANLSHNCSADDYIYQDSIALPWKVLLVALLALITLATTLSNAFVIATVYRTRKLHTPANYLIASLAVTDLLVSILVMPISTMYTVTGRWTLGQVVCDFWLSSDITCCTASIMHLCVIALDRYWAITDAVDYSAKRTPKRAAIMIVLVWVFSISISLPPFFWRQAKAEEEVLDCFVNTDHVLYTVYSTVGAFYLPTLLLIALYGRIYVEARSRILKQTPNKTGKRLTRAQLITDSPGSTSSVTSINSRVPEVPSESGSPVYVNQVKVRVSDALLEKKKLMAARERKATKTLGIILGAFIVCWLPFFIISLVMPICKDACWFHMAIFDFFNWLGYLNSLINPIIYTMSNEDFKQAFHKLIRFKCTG
In short: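 Rat frontal cortex membranes (1/40 wt/vol) were homogenized in 50 mM Tris pH 7.7 with pargyline, 4 mM CaCl2 and 0.1% ascorbic acid, then preincubated for 30 min at 37 °C. Labelled with 2.0 nM [3H]-5-HT, with 100 nM 8-OH-DPAT and 100 nM mesulergine masking 5-HT1A/5-HT2A sites; 5-CT defined nonspecific binding.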

[10] = molecular target: D(2) dopamine receptor (Rattus norvegicus, UniProt P61169); test: In vitro binding affinity towards Dopamine receptor D2 in rat striatum was determined using [3H]-spiperone as radioligand; type: tissue-based
Sequence of D(2) dopamine receptor (P61169 whole entry): as the sequence (P61169 whole entry) above
In short: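 Rat striatal membranes (1/300 wt/vol), no preincubation, in 50 mM Tris pH 7.4 with CaCl2, ascorbic acid, 5 mM KCl, 1 mM MgCl2 and 120 mM NaCl. Ligand 0.2 nM [3H]spiperone, with 100 nM ketanserin masking 5-HT2A sites; raclopride defined nonspecific binding. Incubation 30 min at 37 °C, then filtration. pKi derived from regression-based IC50.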

SMILES	pKi [1]	ID50 [2]	ED50 [3]	Ratio [4]	minimal effective dose [5]	Max effect [6]	minimal effective dose [7]	Max effect [8]	pKi [9]	pKi [10]
c1ccc2c(c1)CC(CCCN1CCN(c3cccc4c3OCCO4)CC1)C2	8.90	> 40 mg/kg	0.47 mg/kg	63.5	40 mg/kg	70%	0.63 mg/kg	40%	5.73	
C1=C(CCN2CCN(c3cccc4c3OCCO4)CC2)c2ccccc2CC1	8.70	> 40 mg/kg	0.4 mg/kg	> 63.5	> 40 mg/kg	100%	0.63 mg/kg	14%	6.64	
Clc1cccc2c1CC2CCCN1CCN(c2cccc3c2OCCO3)CC1 (stereo not given)	8.43	40 mg/kg	3.09 mg/kg	> 15.8	> 10 mg/kg	60%	0.63 mg/kg	15%	5.96	
C1=C(CCN2CCN(c3cccc4c3OCCO4)CC2)Cc2ccccc21	9.27		0.36 mg/kg	32.2	10 mg/kg	81%	0.31 mg/kg	76%	6.03	
c1ccc2c(c1)CC2CN1CCN(c2cccc3c2OCCO3)CC1 (stereo not given)	8.75	> 40 mg/kg	0.67 mg/kg	15.8	10 mg/kg	85%	0.63 mg/kg	100%	6.67	
c1ccc2c(c1)CCC2CCCN1CCN(c2cccc3c2OCCO3)CC1 (stereo not given)	9.21	> 40 mg/kg	0.29 mg/kg	62.5	10 mg/kg	81%	0.16 mg/kg	100%	6.69	
c1ccc2c(c1)CC(CN1CCN(c3cccc4c3OCCO4)CC1)C2	8.55	> 40 mg/kg	0.55 mg/kg	> 15.8	> 10 mg/kg	87%	0.63 mg/kg	0%	6.31	
c1ccc2c(c1)CC2CN1CCN(c2cccc3ccoc23)CC1 (stereo not given)	8.10		1.12 mg/kg	> 4	> 10 mg/kg	96%	2.5 mg/kg	15%	6.04	
c1ccc2c(c1)CC2CCCN1CCN(c2cccc3c2OCCO3)CC1 (stereo not given)	9.35	1.7 mg/kg	0.18 mg/kg	62.5	10 mg/kg	75%	0.16 mg/kg	100%	6.19	
COc1cc2nc(N3CCN(C(=O)c4ccco4)CC3)nc(N)c2cc1OC		> 10 mg/kg								
c1ccc2c(c1)CCCC2CCN1CCN(c2cccc3c2OCCO3)CC1 (stereo not given)	8.56	40 mg/kg	0.4 mg/kg	> 15.6	> 2.5 mg/kg	70%	0.16 mg/kg	8%	6.15	
c1ccc2c(c1)CC(CCN1CCN(c3cccc4c3OCCO4)CC1)C2		5.9 mg/kg	0.27 mg/kg	62.5	10 mg/kg	100%	0.16 mg/kg	50%	6.16	
c1ccc2c(c1)CC2CN1CCN(c2cccc3c2OCCCO3)CC1 (stereo not given)	8.10	> 40 mg/kg	0.32 mg/kg	> 15.8	> 10 mg/kg	91%	0.63 mg/kg	76%		
c1ccc2c(c1)CC2CCCN1CCN(c2cccc3c2OCCCO3)CC1 (stereo not given)	9.10		0.27 mg/kg	> 15.6	> 2.5 mg/kg	85%	0.16 mg/kg	21%	6.21	
c1ccc2c(c1)CC2CCN1CCN(c2cccc3c2OCCCO3)CC1 (stereo not given)	8.94	30 mg/kg	2.68 mg/kg	32	40 mg/kg	72%	1.25 mg/kg	31%	6.25	
COc1ccccc1N1CCN(CCN2C(=O)CC3(CCCC3)CC2=O)CC1 [BMY-7378]		0.65 mg/kg	1.6 mg/kg		2.5 mg/kg	64%	1.25 mg/kg	53%	< 5.00	7.76
Fc1cccc2c1CC2CN1CCN(c2cccc3c2OCCO3)CC1 (stereo not given)	8.75	> 40 mg/kg	2.51 mg/kg	> 15.8	> 10 mg/kg	61%	0.63 mg/kg	19%	6.50	
C1=C(CCN2CCN(c3cccc4c3OCCO4)CC2)c2ccccc2C1	9.10	> 40 mg/kg	0.45 mg/kg	> 4	> 2.5 mg/kg	94%	0.63 mg/kg	21%	6.60	
c1cc2c(c(N3CCNCC3)c1)OCCO2 [ELTOPRAZINE]			> 40 mg/kg	< 0.06	2.5 mg/kg	0%	> 40 mg/kg	100%		
COc1cc2c(cc1OC)C(CCN1CCN(c3cccc4c3OCCO4)CC1)C2 (stereo not given)	8.50	> 40 mg/kg	1.41 mg/kg	> 32	> 40 mg/kg	96%	1.25 mg/kg	4%	6.10	
c1ccc2c(c1)CCCCC2CCN1CCN(c2cccc3c2OCCO3)CC1 (stereo not given)	8.18	> 10 mg/kg	4.26 mg/kg	> 2	> 10 mg/kg	96%	5 mg/kg	9%	6.11	
C1=C(CCN2CCN(c3cccc4c3OCCO4)CC2)c2ccccc2CCC1	8.50	40 mg/kg	5.02 mg/kg	> 16	> 40 mg/kg	55%	2.5 mg/kg	33%	6.42	
COc1ccc2c(c1)C(CCN1CCN(c3cccc4c3OCCO4)CC1)C2 (stereo not given)	8.90	> 40 mg/kg	0.48 mg/kg	15.8	10 mg/kg	95%	0.63 mg/kg	35%	6.50	
